Calls of active or inactive are those of the source. No cut-off for these calls is given here.
Assays:
[1] = Antioxidant activity assessed as hydrogen peroxide scavenging activity by lucigenin oxidation assay; format: functional
Procedure, shortened: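 H2O2 scavenging followed as inhibition (%) of H2O2-induced lucigenin oxidation on a microplate reader. Ascorbic acid was the positive control. IC50 reported as mean ± SE from five experiments, each in triplicate.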

[2] = Antioxidant activity assessed as singlet oxygen scavenging activity by fluorescent rhodamine formation assay; format: functional
Procedure, shortened: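 Singlet oxygen scavenging monitored as inhibition (%) of 1O2-induced oxidation of non-fluorescent dihydrorhodamine to fluorescent rhodamine. Ascorbic acid was the positive control. IC50 given as mean ± SE, five experiments in triplicate.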

[3] = Antioxidant activity assessed as peroxyl radical scavenging activity by measuring oxygen radical absorbance capacity; format: functional; set-up: reference not given here
[4] = Reducing activity assessed as reduction of ferric ion by reducing power assay
Procedure, shortened: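 Compounds in 1:4 water/DMSO were mixed with 0.2 M phosphate buffer pH 6.6 and 1% w/v K3Fe(CN)6, then held 20 min at 50 °C. After 10% w/v TCA and centrifugation (10 min, 3000 g), the supernatant was diluted with water plus 0.1% w/v FeCl3 and read at 700 nm. Ascorbic acid was the positive control. Values are mean ± SE of triplicates.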

[5] = Antioxidant activity assessed as superoxide radical scavenging activity by NBT dye reduction assay; format: functional
Procedure, shortened: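 Superoxide generated by the NADH/PMS system. Scavenging read as inhibition (%) of O2•−-driven NBT reduction to diformazan at 560 nm. Tiron was the positive control. IC50 given as mean ± SE, five experiments in triplicate.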

[6] = Antioxidant activity assessed as hypochlorous acid scavenging activity by fluorescent rhodamine formation assay; format: functional
Procedure, shortened: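 Fluorescent assay of HOCl-induced dihydrorhodamine oxidation to rhodamine, with HOCl from 1% (m/v) NaOCl adjusted to pH 6.2 with 10% H2SO4. Lipoic acid was the positive control. IC50 (mean ± SE) comes from % inhibition, five experiments in triplicate.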

[7] = Antioxidant activity assessed as nitric oxide scavenging activity by fluorescent triazofluorescein formation assay; format: functional
Procedure, shortened: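 NO scavenging measured as inhibition (%) of NO-induced oxidation of non-fluorescent DAF-2 to fluorescent triazolofluorescein. Rutin was the positive control. IC50 given as mean ± SE, five experiments in triplicate.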

[8] = Antioxidant activity assessed as peroxynitrite scavenging activity in absence of NaHCO3 by fluorescent rhodamine formation assay; format: functional
[9] = Antioxidant activity assessed as peroxynitrite scavenging activity in presence of NaHCO3 by fluorescent rhodamine formation assay; format: functional
[10] = Iron chelating activity assessed as Fe(2+)-compound complex formation at 10 uM by UV-Vis absorption spectroscopy; format: functional
Procedure, shortened: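 Iron chelation checked from changes in the UV–vis spectrum (300–600 nm) of a 10 µM (final) compound solution in 20 mM phosphate buffer, pH 7.2. Fe(II) was added sequentially to 0, 2, 4, 6, 8, 10, 12, 14 and 16 µM.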

[11] = Antioxidant activity assessed as hydrogen peroxide scavenging activity at 1 mM by lucigenin oxidation assay; format: functional
[12] = Antioxidant activity assessed as hypochlorous acid scavenging activity at 200 uM by fluorescent rhodamine formation assay; format: functional
Procedure, shortened: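 HOCl was made by bringing 1% (m/v) NaOCl to pH 6.2 with 10% H2SO4. Scavenging was read as inhibition (%) of HOCl-induced oxidation of dihydrorhodamine to fluorescent rhodamine. Value given as mean % at the highest tested concentration (200 µM). Five experiments in triplicate.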

| Structure (SMILES) | IC50 [1] | IC50 [2] | Activity [3] | Activity [4] | IC50 [5] | IC50 [6] | IC50 [7] | IC50 [8] | IC50 [9] | Activity [10] | Activity [11] | Activity [12] |
| --- | --- | --- | --- | --- | --- | --- | --- | --- | --- | --- | --- | --- |
| O=C1O[C@H]([C@@H](O)CO)C(O)=C1O [ASCORBIC ACID] | 567 µM | 10.2 µM | 0.405 | Active |  |  |  |  |  |  |  |  |
| COc1ccc2c(=O)cc(/C=C/c3ccc(O)c(O)c3)oc2c1OC | 702 µM | 7.97 µM | 2.74 | Active | 20.8 µM | 4.67 µM | 0.368 µM | 1.21 µM | 0.93 µM | Active |  |  |
| O=C(O)CCCCC1CCSS1 (stereo not drawn) [LIPOIC ACID, ALPHA] |  |  |  |  |  | 1.95 µM |  |  |  |  |  |  |
| CCCCc1c(-c2ccc(O)c(O)c2)oc2cc(O)cc(O)c2c1=O | 502 µM | 61.8 µM | 2.66 | Active | 51.8 µM | 1.45 µM | 2.72 µM | 0.6 µM | 1.24 µM |  |  |  |
| CCCCCCc1c(-c2ccc(O)c(O)c2)oc2cc(O)cc(O)c2c1=O | 348 µM | 58.6 µM | 2 | Active | 62.8 µM | 2.49 µM | 3.29 µM | 1.48 µM | 1.8 µM |  |  |  |
| CCCCCCCCCCc1c(-c2ccc(O)c(O)c2)oc2cc(O)cc(O)c2c1=O | 236 µM | 7.9 µM | 1.63 |  | 78 µM | 1.7 µM | 4.85 µM | 0.83 µM | 1.82 µM |  |  |  |
| O=c1c2ccccc2[se]n1-c1ccccc1 [EBSELEN] |  |  |  |  |  |  |  | 1 µM | 5.27 µM |  |  |  |
| O=C(c1ccc(O)c(O)c1)c1c(-c2ccc(O)c(O)c2)oc2cc(O)cc(O)c2c1=O | 367 µM | 43 µM | 4.32 | Active | 19.5 µM | 2.29 µM | 3.62 µM | 0.66 µM | 1.97 µM |  |  |  |
| COc1ccc(/C=C/c2cc(=O)c3ccc(O)c(O)c3o2)cc1OC |  | 9.95 µM | 1.4 | Active | 26 µM |  | 0.254 µM | 0.59 µM | 2.08 µM | Active | 31% | 47% |
| O=c1cc(/C=C/c2ccc(O)c(O)c2)oc2c(O)c(O)ccc12 | 799 µM | 4.69 µM | 2.58 | Active | 17.8 µM | 67.2 µM | 0.193 µM | 0.85 µM | 1.59 µM | Active |  |  |
| O=S(=O)(O)c1cc(O)c(O)c(S(=O)(=O)O)c1 [TIRON] |  |  |  |  | 288 µM |  |  |  |  |  |  |  |
| C[C@@H]1O[C@@H](OC[C@H]2O[C@@H](Oc3c(-c4ccc(O)c(O)c4)oc4cc(O)cc(O)c4c3=O)[C@H](O)[C@@H](O)[C@@H]2O)[C@H](O)[C@H](O)[C@H]1O [RUTIN] |  |  |  |  |  |  | 1.17 µM |  |  |  |  |  |

From ChEMBL document CHEMBL1152628, “Synthesis and antioxidant properties of new chromone derivatives” (Bioorg Med Chem, 2009)
